According to ChEMBL document CHEMBL1145922, “1,2-benzisoxazole phosphorodiamidates as novel anticancer prodrugs requiring bioreductive activation” (J Med Chem, 2003):

What was measured:
[1] = species: Homo sapiens; experiment: Percent formation of compound upon incubation of 15 for 60 minutes with human P450 reductase microsomes in hypoxic condition in presence of NADPH; type: functional
Method in brief: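 Human or rat P450 reductase microsomes at 1 mg/mL protein, substrate 0.25 mM and cofactor 0.5 mM; pCMBA 2 mM where stated. Anaerobic samples purged with nitrogen 15–20 min in septum-sealed vials. 60 min at 37 °C, stopped with ice-cold methanol. Ketone metabolite quantified by HPLC (C-18, methanol/water 50:50, UV 254 nm) as percent of equimolar substrate. Mean of two experiments.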

[2] = species: Rattus norvegicus; experiment: Percent formation of compound upon incubation of 15 with phenobarbit-induced rat liver microsomal fraction in hypoxic condition in presence of pCMBA at a concentration of 0 mM; type: functional
Method in brief: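 Phenobarbital-induced rat liver microsomes; inhibitors SKF-525A (in methanol) or pCMBA (in DMF) at 0–4 mM final. pCMBA preincubated 30 min before NADPH; SKF-525A incubated 15 min with microsomes and NADPH. Hypoxic samples nitrogen-purged. Substrate 2.5 mM added, 30 min at 37 °C. Ketone metabolite by HPLC at 254 nm as percent of substrate; % inhibition relative to no inhibitor. Mean of two experiments.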

## CCC(=O)c1ccccc1O
[1]
  Formation: 1.7%
[2]
  Formation: 93.2%
